Test results reported in ChEMBL document CHEMBL4371044, “Celastrol Promotes Weight Loss in Diet-Induced Obesity by Inhibiting the Protein Tyrosine Phosphatases PTP1B and TCPTP in the Hypothalamus” (J Med Chem, 2018).
The source made the active and inactive calls. No cut-off for these calls is given here.

Columns and labels:
[1] = Inhibition of mouse LMPTP-A (1 to 158 residues) expressed in Escherichia coli strain BL21(DE3) using DiFMUP as substrate preincubated for 10 mins followed by substrate addition and measured after 10 mins by fluorescence assay
Procedure, shortened: (§1)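 Selectivity panel on enzymes expressed in E. coli BL21(DE3), purified by nickel affinity then size exclusion. DiFMUP fluorescence assay run as for PTP1B/TCPTP, with per-enzyme conditions in a supplementary table; nonlinear regression for IC50; three independent experiments.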

[2] = target: T1, Tyrosine-protein phosphatase non-receptor type 11 (Homo sapiens, UniProt Q06124); assay: Inhibition of human SHP2 (246 to 527 residues) expressed in Escherichia coli strain BL21(DE3) using DiFMUP as substrate preincubated for 10 mins followed by substrate addition and measured after 10 mins by fluorescence assay; procedure, shortened: as §1
T1 sequence (Q06124 whole entry): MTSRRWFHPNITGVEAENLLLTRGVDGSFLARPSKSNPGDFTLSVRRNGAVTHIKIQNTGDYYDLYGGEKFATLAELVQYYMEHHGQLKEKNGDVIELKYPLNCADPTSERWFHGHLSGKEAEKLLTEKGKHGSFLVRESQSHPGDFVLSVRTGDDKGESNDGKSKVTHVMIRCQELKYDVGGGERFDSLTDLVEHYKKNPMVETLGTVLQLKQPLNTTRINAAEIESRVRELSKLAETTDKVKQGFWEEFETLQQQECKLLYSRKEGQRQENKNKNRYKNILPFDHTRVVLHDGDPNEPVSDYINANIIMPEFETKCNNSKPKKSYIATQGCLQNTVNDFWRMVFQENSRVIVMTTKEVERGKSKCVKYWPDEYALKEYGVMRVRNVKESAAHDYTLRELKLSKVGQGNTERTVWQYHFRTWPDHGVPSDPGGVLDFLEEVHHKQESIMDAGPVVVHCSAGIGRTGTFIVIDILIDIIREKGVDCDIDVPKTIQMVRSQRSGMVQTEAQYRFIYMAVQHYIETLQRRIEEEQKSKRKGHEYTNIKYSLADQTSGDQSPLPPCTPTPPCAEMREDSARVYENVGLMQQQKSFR

[3] = target: T2, Receptor-type tyrosine-protein phosphatase eta (Homo sapiens, UniProt Q12913); assay: Inhibition of human PTPRJ (1019 to 1311 residues) expressed in Escherichia coli strain BL21(DE3) using DiFMUP as substrate preincubated for 10 mins followed by substrate addition and measured after 10 mins by fluorescence assay; procedure, shortened: as §1
T2 sequence (Q12913 whole entry): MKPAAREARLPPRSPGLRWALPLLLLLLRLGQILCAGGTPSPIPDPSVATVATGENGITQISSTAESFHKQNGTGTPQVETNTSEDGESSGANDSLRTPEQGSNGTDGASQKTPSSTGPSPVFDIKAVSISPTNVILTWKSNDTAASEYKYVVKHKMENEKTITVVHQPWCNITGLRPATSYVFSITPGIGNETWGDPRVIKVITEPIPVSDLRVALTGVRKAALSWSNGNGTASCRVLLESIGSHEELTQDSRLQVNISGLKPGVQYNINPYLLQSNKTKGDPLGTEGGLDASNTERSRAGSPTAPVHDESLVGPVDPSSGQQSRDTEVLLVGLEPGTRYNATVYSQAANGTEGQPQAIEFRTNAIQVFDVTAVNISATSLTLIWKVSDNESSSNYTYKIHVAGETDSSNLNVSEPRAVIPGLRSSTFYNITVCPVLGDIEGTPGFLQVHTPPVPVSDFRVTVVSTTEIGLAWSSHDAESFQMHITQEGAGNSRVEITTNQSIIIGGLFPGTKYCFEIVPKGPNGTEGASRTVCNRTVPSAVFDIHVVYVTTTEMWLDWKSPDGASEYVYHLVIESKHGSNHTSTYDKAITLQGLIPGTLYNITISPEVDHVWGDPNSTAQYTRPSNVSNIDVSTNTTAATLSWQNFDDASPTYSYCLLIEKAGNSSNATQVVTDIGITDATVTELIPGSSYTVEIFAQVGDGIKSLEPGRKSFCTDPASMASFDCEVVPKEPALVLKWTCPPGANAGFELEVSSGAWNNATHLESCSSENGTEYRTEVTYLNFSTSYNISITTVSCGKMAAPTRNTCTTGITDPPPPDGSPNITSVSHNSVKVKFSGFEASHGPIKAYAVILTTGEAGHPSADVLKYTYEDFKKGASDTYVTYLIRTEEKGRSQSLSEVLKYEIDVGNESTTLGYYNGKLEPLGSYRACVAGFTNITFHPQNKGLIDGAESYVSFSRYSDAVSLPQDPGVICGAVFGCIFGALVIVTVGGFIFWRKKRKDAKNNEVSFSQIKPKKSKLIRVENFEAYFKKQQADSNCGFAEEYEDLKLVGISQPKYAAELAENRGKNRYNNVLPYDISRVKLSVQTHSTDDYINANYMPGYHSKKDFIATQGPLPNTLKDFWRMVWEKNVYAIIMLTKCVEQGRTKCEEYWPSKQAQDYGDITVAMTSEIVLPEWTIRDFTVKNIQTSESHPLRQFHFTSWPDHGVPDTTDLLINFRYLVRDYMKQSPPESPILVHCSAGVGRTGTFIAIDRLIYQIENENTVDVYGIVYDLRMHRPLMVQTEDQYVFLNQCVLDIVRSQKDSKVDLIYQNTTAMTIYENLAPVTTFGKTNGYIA

Mus musculus = assay: Antiobesity activity in high fat diet-induced obese Ptpn1fl/fl null C57BL/6 mouse assessed as hypophagia at 100 ug/kg, ip for 10 consecutive days; format: functional, organism-based
[4] = target: T3, Tyrosine-protein phosphatase non-receptor type 2 (Homo sapiens) (UniProt P17706); assay: Inhibition of human N-terminal His6-tagged TCPTP catalytic domain (1 to 336 residues) expressed in Escherichia coli strain Rosetta2 (DE3) using DiFMUP as substrate preincubated for 10 mins followed by substrate addition and measured after 10 mins in presence of 0.05% Tween20 by fluorescence assay
T3 sequence (whole entry): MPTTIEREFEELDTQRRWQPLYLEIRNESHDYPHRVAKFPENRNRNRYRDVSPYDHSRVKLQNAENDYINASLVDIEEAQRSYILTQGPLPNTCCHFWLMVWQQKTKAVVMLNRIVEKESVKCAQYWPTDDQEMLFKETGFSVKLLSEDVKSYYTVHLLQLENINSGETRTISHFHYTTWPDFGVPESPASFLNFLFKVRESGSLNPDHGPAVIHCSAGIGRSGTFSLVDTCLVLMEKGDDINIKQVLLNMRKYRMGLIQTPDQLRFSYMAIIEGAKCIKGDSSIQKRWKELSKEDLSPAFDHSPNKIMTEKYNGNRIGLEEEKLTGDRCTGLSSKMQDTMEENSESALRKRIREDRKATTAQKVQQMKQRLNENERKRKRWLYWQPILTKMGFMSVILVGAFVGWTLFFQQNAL
Procedure, shortened: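 DiFMUP IC50 assay (1 nM enzyme, 10 min preincubation, substrate at Km, 37 °C, ex 358/em 455 nm), repeated as an aggregation check under three altered conditions: 10-fold enzyme (10 nM), 0.05% Tween 20, or 0.1 mg/mL BSA in buffer.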

CC1=C(O)C(=O)C=C2C1=CC=C1[C@@]2(C)CC[C@@]2(C)[C@@H]3C[C@](C)(C(=O)O)CC[C@]3(C)CC[C@]12C [CELASTROL]
IC50 [1]: 95.3 µM
IC50 [2]: 4.1 µM
IC50 [3]: 111 µM
Activity (Mus musculus): Active
inhibition [4]: Active
